The species named for assay [1] is Rattus norvegicus. The assay can be described thus: Antifertility activity measured as minimum protective dose for prevention of pregnancy in rats. The assay is classed as functional. Set-up: unit not given here. The gist of the method: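 Oral dosing in adult cycling female rats selected in the proestrous phase, 10 animals per dose, with treatment starting on the day of proestrus.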

Assay [2] addresses T1, Estrogen receptor (Rattus norvegicus) (UniProt P06211+Q62986). The experiment in a line: Oral estrogenic activity in 21 day old immature ovariectomized rats at 1000 ug. In kind it is functional. In outline: (§1)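 Rats dosed orally with compound suspended in 0.5% (carboxymethyl)cellulose, 10 animals per dose, daily for 4 days starting on the day of ovariectomy. Autopsy on the day after the last dose. Read-outs were the increase in uterine weight and cornification of vaginal smears, taken from animals with open vaginas, compared against a standard estrogen.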

Assay [3] deals with T1, Estrogen receptor (Rattus norvegicus). The experiment in a line: Oral estrogenic activity in 21 day old immature ovariectomized rats at 200 ug. The assay is classed as functional. In outline: as §1
For assay [4] the target is unchanged. The assay can be described thus: Oral estrogenic activity in 21 day old immature ovariectomized rats at 500 ug. In kind it is functional. In outline:
as §1

Assay [5] has the same target.
The species entered for assay [6] is Rattus norvegicus. The assay can be described thus: Separation of antifertility from estrogenic activity in rats was measured. In kind it is functional.

For `CCCC[Si](C=C[C@]1(O)CC[C@H]2[C@@H]3CCc4cc(O)ccc4[C@H]3CC[C@@]21C)(CCCC)CCCC`, the Antifertility potency in the assay filed under Rattus norvegicus [1] stood at 0. Also, the Estrogenic potency in assay [2] was 0.

On to `CCC(C#C[C@]1(O)CC[C@H]2[C@@H]3CCc4cc(O)ccc4[C@H]3CC[C@@]21C)(CC)CC`, for which the Antifertility potency in the assay filed under Rattus norvegicus [1] came out at 0. Further, in assay [2], the Estrogenic potency was determined as 0.

`C[C@]12CC[C@@H]3c4ccc(O)cc4CC[C@H]3[C@@H]1CC[C@@]2(O)/C=C/[Si](c1ccccc1)(c1ccccc1)c1ccccc1` had an Antifertility potency in the assay listed under Rattus norvegicus [1] of 0. Further, the Estrogenic potency in assay [3] came to 0.

Consider `C=C([C@]1(O)CC[C@H]2[C@@H]3CCc4cc(O)ccc4[C@H]3CC[C@@]21C)[Si](CCCC)(CCCC)CCCC`, for which, in assay [4], the Estrogenic potency was 0. The compound also came in with an Antifertility potency in the assay filed under Rattus norvegicus [1] of 0.

Take `C[C@]12CC[C@@H]3c4ccc(O)cc4CC[C@H]3[C@@H]1CC[C@@]2(O)C#C[Si](C)(C)CCC#N`: the Estrogenic potency in assay [5] turned out to be 37. In addition, the Separation in the assay filed under Rattus norvegicus [6] stood at 8. Besides, the Antifertility potency in the assay listed under Rattus norvegicus [1] is 300.

As to `C[C@]12CC[C@@H]3c4ccc(O)cc4CC[C@H]3[C@@H]1CC[C@@]2(O)C#C[Si](C)(C)CCC(F)(F)F`, the Estrogenic potency in assay [5] is 19. In the assay listed under Rattus norvegicus [6], this compound had a Separation of 8. In addition, the Antifertility potency in the assay filed under Rattus norvegicus [1] amounted to 150.

In turn, `C[C@]12CC[C@@H]3c4ccc(O)cc4CC[C@H]3[C@@H]1CC[C@@]2(O)C#C[Si]1(C)CCCCC1` yielded an Estrogenic potency in assay [5] of 25. The compound also yielded a Separation in the assay filed under Rattus norvegicus [6] of 10. In the assay listed under Rattus norvegicus [1], this compound displayed an Antifertility potency of 250.

Compound `C=C([C@]1(O)CC[C@H]2[C@@H]3CCc4cc(O)ccc4[C@H]3CC[C@@]21C)[Si](c1ccccc1)(c1ccccc1)c1ccccc1` showed an Antifertility potency in the assay listed under Rattus norvegicus [1] of 0. For the same compound, the Estrogenic potency in assay [3] is 0.

Compound `C[C@]12CC[C@@H]3c4ccc(O)cc4CC[C@H]3[C@@H]1CC[C@@]2(O)C#C[Si](C)(C)C(Cl)Cl` displayed an Estrogenic potency in assay [5] of 18. For the same compound, the Separation in the assay listed under Rattus norvegicus [6] is recorded as 17. For the same compound, the Antifertility potency in the assay filed under Rattus norvegicus [1] was found to be 300.

Consider `C[C@]12CC[C@@H]3c4ccc(O)cc4CC[C@H]3[C@@H]1CC[C@@]2(O)C#C[Si](C)(C)Cc1ccccc1`, for which the Estrogenic potency in assay [5] stood at 12. This compound also registered a Separation in the assay listed under Rattus norvegicus [6] of 25. This compound also came in with an Antifertility potency in the assay listed under Rattus norvegicus [1] of 300.

The compound `CC(C)[Si](C)(C)C#C[C@]1(O)CC[C@H]2[C@@H]3CCc4cc(O)ccc4[C@H]3CC[C@@]21C` came in with an Estrogenic potency in assay [5] of 15. The Separation in the assay listed under Rattus norvegicus [6] was 20. In the assay listed under Rattus norvegicus [1], the Antifertility potency is 300.

In the case of `CCC[Si](C)(C)C#C[C@]1(O)CC[C@H]2[C@@H]3CCc4cc(O)ccc4[C@H]3CC[C@@]21C`, in assay [5], the Estrogenic potency is 22. This compound also returned a Separation in the assay filed under Rattus norvegicus [6] of 14. Also, the Antifertility potency in the assay listed under Rattus norvegicus [1] was determined as 300.

In the case of `CCC[Si](C#C[C@]1(O)CC[C@H]2[C@@H]3CCc4cc(O)ccc4[C@H]3CC[C@@]21C)(CCC)CCC`, in assay [5], the Estrogenic potency is 25. This compound also came in with a Separation in the assay listed under Rattus norvegicus [6] of 8. Further, the Antifertility potency in the assay listed under Rattus norvegicus [1] is reported as 200.

The values are drawn from ChEMBL document CHEMBL1123923, “Steroidal silicon side-chain analogues as potential antifertility agents” (1987).
